Assay results: ChEMBL document CHEMBL3259693, “Multitarget drug discovery for tuberculosis and other infectious diseases” (J Med Chem, 2014)
In brackets after ≈: the same amount, converted by molar mass. Activity calls are given as the source filed them. The rule behind the calls is not given here.

Legend:
[1] = Inhibition of Mycobacterium tuberculosis MenA
[2] = system: Mycobacterium tuberculosis; assay: Antimicrobial activity against Mycobacterium tuberculosis H37Rv; type: functional
[3] = system: Mycobacterium tuberculosis; assay: microbe, parasite or virus in culture; type: functional; conditions: ATCC 27294
[4] = system: Mycolicibacterium smegmatis; assay: microbe, parasite or virus in culture; type: functional; conditions: ATCC 700084
[5] = system: Bacillus subtilis; assay: Antimicrobial activity against Bacillus subtilis subsp. subtilis ATCC 6051 after 12 to 16 hrs by microbroth dilution method; type: functional, organism-based
[6] = system: Escherichia coli; assay: microbe, parasite or virus in culture; type: functional, organism-based; conditions: ATCC 29425, 3 h
[7] = system: Saccharomyces cerevisiae; assay: Antimicrobial activity against Saccharomyces cerevisiae ATCC 208352 after 48 hrs by microbroth dilution method; type: functional, organism-based; conditions: ATCC 208352, 48 h
[8] = system: Candida albicans; assay: Antimicrobial activity against Candida albicans CAI-4; type: functional, organism-based
[9] = system: Plasmodium falciparum; assay: Antimicrobial activity against Plasmodium falciparum 3D7 by intraerythrocytic assay; type: functional, organism-based
[10] = system: MCF7; assay: Cytotoxicity against human MCF7 cells assessed as growth inhibition by MTT assay; type: cell-based
[11] = Therapeutic index, ratio of IC50 for human MCF7 cells to IC50 for Plasmodium falciparum 3D7; type: cell-based; conditions: MCF7 cells versus Plasmodium falciparum 3D7, read-out: Ratio IC50
[12] = system: Escherichia coli; assay: Ratio of IC50 for Escherichia coli ATCC 29425 in presence of 10% fetal bovine serum to IC50 for Escherichia coli ATCC 29425; type: functional
Outline: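 E. coli broth microdilution in LB. Culture was grown to OD600 ~0.4, diluted 500-fold, and exposed to compound from 0.3 mM, 2× serially diluted to 292 nM. Plates ran 3 h at 37 °C with or without 10% FBS. Viability was read by MTT at 570 nm, and IC50 was obtained by non-linear regression.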

[13] = Inhibition of Mycobacterium tuberculosis cis-farnesyl diphosphate synthase
[14] = Inhibition of Mycobacterium tuberculosis cis-decaprenyl diphosphate synthase
[15] = Inhibition of Plasmodium vivax geranylgeranyl diphosphate synthase
[16] = Inhibition of Staphylococcus aureus undecaprenyl diphosphate synthase
[17] = Inhibition of Escherichia coli undecaprenyl diphosphate synthase
[18] = Inhibition of Staphylococcus aureus farnesyl diphosphate synthase
[19] = target: T1, Geranylgeranyl pyrophosphate synthase (Homo sapiens, UniProt O95749); assay: Inhibition of human geranylgeranyl diphosphate synthase
T1 sequence (O95749 whole entry): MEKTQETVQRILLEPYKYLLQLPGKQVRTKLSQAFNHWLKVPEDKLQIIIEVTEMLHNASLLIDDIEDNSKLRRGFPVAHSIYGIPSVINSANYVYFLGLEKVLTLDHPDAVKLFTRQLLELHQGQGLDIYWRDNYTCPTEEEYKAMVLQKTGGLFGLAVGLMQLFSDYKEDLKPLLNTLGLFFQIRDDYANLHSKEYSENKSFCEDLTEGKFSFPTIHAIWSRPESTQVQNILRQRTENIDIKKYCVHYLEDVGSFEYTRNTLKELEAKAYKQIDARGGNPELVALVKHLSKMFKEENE

[20] = target: T2, 4,4'-diapophytoene synthase (Staphylococcus aureus, UniProt A9JQL9); assay: Inhibition of Staphylococcus aureus CrtM
T2 sequence (A9JQL9 whole entry): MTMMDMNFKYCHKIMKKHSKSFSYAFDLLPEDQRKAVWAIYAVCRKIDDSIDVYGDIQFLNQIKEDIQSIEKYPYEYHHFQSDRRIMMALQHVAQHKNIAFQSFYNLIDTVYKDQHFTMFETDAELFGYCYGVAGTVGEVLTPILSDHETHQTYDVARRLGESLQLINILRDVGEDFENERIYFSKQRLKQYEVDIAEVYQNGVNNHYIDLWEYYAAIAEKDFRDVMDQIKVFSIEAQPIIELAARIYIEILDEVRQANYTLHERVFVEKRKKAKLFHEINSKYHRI

[21] = target: T3, Squalene synthase (Homo sapiens, UniProt P37268); assay: Inhibition of human SQS
T3 sequence (P37268 whole entry): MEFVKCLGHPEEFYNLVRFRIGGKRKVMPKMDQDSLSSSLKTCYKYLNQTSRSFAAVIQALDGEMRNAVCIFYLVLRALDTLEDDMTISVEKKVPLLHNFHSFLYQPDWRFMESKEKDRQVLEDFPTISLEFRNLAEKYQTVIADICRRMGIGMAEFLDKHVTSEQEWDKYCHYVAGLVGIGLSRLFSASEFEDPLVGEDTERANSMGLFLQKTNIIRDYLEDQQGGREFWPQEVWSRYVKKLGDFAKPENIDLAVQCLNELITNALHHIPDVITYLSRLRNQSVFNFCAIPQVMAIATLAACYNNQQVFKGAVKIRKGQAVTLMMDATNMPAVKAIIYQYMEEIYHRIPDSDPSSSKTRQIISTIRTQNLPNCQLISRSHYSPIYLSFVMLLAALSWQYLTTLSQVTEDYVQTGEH

[22] = Inhibition of Mycobacterium smegmatis MenA; design: species or system Mycolicibacterium smegmatis
[23] = Inhibition of Mycobacterium smegmatis MenG using radiolabeled S-adenosylmethionine as substrate after 1 hr by liquid scintillation counting analysis; design: species or system Mycolicibacterium smegmatis
[24] = system: Mycolicibacterium smegmatis; assay: Inhibition of respiration in Mycobacterium smegmatis after 5 mins by methylene blue reduction assay in presence of NADH; type: functional, organism-based
[25] = system: Mycolicibacterium smegmatis; assay: Disruption of membrane potential in Mycobacterium smegmatis by DisC3(5) probe-based fluorescence spectrophotometry; type: functional, organism-based
[26] = Inhibition of Escherichia coli N-terminal strep-tagged MenA expressed in Escherichia coli C43 (DE3) assessed as demethylmenaquinone-3 formation after 30 mins by HPLC analysis
[27] = system: Escherichia coli; assay: Induction of collapse in deltapH in Escherichia coli inverted membrane vesicles by 31P NMR spectroscopy; type: functional, organism-based
[28] = system: Mycobacterium tuberculosis; assay: Antimicrobial activity against Mycobacterium tuberculosis H37Rv incubated for 7 days measured after 28 days by resazurin microplate reduction assay; type: functional
Outline: (§1)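 Resazurin microplate reduction assay (REMA) on actively growing M. tuberculosis H37Rv. Drug tested from 10 ng/mL to 10 μg/mL. Medium was supplemented with 0, 10, 100 or 1000 μM menaquinone-4 (MK-4) to test quinone rescue. Activity was read as loss of resazurin reduction to fluorescent resorufin, giving an MIC.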

[29] = system: Mycobacterium tuberculosis; assay: Antimicrobial activity against nonreplicating streptomycin-starved Mycobacterium tuberculosis 18b at 1 ug/ml incubated for 7 days measured after 28 days by resazurin microplate reduction assay; type: functional
[30] = system: Mycobacterium tuberculosis; assay: Antimicrobial activity against Mycobacterium tuberculosis H37Rv incubated for 7 days measured after 28 days by resazurin microplate reduction assay in presence of MK-4; type: functional; outline: as §1
[31] = Inhibition of Mycobacterium smegmatis malate dehydrogenase using malate as substrate by MTT assay; design: species or system Mycolicibacterium smegmatis
Outline: (§2)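 M. smegmatis membrane preparation with 5 mM KCN. Dehydrogenase activity was followed as MTT reduction at 570 nm after adding substrate: NADH (Complex I plus NDH-2), deamino-NADH (Complex I only), succinate, malate or lactate. IC50 values were derived from these rates.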

[32] = Therapeutic index, ratio of IC50 for human MCF7 cells to MIC for Mycobacterium tuberculosis ATCC 27294; type: cell-based; conditions: MCF7 cells versus Mycobacterium tuberculosis ATCC 27294, read-out: TI
[33] = Inhibition of Mycobacterium smegmatis electron transport protein complex 1 using NADH as substrate by MTT assay; design: species or system Mycolicibacterium smegmatis; outline: as §2
[34] = Inhibition of Mycobacterium smegmatis NADH dehydrogenase using […] by MTT assay; design: species or system Mycolicibacterium smegmatis; outline: as §2
[35] = Inhibition of Mycobacterium smegmatis electron transport protein complex 1 using deamino-NADH as substrate by MTT assay; design: species or system Mycolicibacterium smegmatis; outline: as §2
[36] = Inhibition of Mycobacterium smegmatis succinate dehydrogenase using succinate as substrate by MTT assay; design: species or system Mycolicibacterium smegmatis; outline: as §2
[37] = Inhibition of Mycobacterium smegmatis lactate dehydrogenase using lactate as substrate by MTT assay; design: species or system Mycolicibacterium smegmatis; outline: as §2
[38] = system: Mycolicibacterium smegmatis; assay: Induction of collapse in deltapH in Mycobacterium smegmatis inverted membrane vesicles at 30 to 150 uM by 31P NMR spectroscopy; type: functional

Question: Which IC50 [1] does the source give for CC(C)=CCC/C(C)=C/CNCCNC1C2CC3CC(C2)CC1C3 (centres undefined) [SQ109] here?
Answer: 9 µM

Question: What about the MIC [2] of the same molecule?
Answer: 0.7 µM (≈ 0.231 µg/mL)

Question: And the MIC [3]?
Answer: 0.3 µM (≈ 0.0992 µg/mL)

Question: And the MIC [4]?
Answer: 9.4 µM (≈ 3.11 µg/mL)

Question: And the IC50 [5]?
Answer: 23 µM

Question: And the IC50 [6]?
Answer: 8.5 µM

Question: And the IC50 [7]?
Answer: 3.3 µM

Question: And the IC50 [8]?
Answer: 10 µM

Question: What about the IC50 [9] of the same molecule?
Answer: 3 µM

Question: What about the IC50 [10] of the same molecule?
Answer: 18 µM

Question: And the selectivity ratio [11]?
Answer: 18

Question: What about the “Ratio IC50” value [12] of the same molecule?
Answer: 1.6

Question: What about the IC50 [13] of the same molecule?
Answer: ≥ 50 µM

Question: And the IC50 [14]?
Answer: ≥ 50 µM

Question: And the IC50 [15]?
Answer: ≥ 50 µM

Question: What about the IC50 [16] of the same molecule?
Answer: ≥ 50 µM

Question: What about the IC50 [17] of the same molecule?
Answer: ≥ 50 µM

Question: What about the IC50 [18] of the same molecule?
Answer: ≥ 50 µM

Question: And the IC50 [19]?
Answer: 4.5 µM

Question: And the IC50 [20]?
Answer: 100 µM

Question: And the IC50 [21]?
Answer: 100 µM

Question: And the IC50 [22]?
Answer: 4.8 µM

Question: And the IC50 [23]?
Answer: 13 µM

Question: And the IC50 [24]?
Answer: 58 µM

Question: What about the EC50 [25] of the same molecule?
Answer: 20 µg/mL (≈ 60.5 µM)

Question: What about the IC50 [25] of the same molecule?
Answer: 55 µM

Question: What about the IC50 [26] of the same molecule?
Answer: 3.3 µM

Question: And the IC50 [27]?
Answer: 0.8 µM

Question: What about the MIC [28] of the same molecule?
Answer: 0.15 µg/mL (≈ 0.454 µM)

Question: And the MIC [29]?
Answer: 1 µg/mL (≈ 3.03 µM)

Question: What about the MIC [30] of the same molecule?
Answer: 1 µg/mL

Question: And the IC50 [31]?
Answer: 10 µg/mL (≈ 30.3 µM)

Question: And the selectivity ratio [32]?
Answer: 120

Question: And the IC50 [33]?
Answer: 30 µg/mL (≈ 90.8 µM)

Question: And the IC50 [34]?
Answer: 30 µg/mL (≈ 90.8 µM)

Question: And the IC50 [35]?
Answer: 30 µg/mL (≈ 90.8 µM)

Question: What about the IC50 [36] of the same molecule?
Answer: 30 µg/mL (≈ 90.8 µM)

Question: And the IC50 [37]?
Answer: 30 µg/mL (≈ 90.8 µM)

Question: And the Activity [38]?
Answer: Active
